The test system of test [1] is Plasmodium falciparum. Description: In vitro inhibitory concentration against Plasmodium falciparum F32. Type of test: functional, organism-based. Summed up:
(§1)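 P. falciparum F32-Tanzania (chloroquine-sensitive) cultured per Trager-Jensen in glucose-enriched RPMI 1640 with 10% human serum, 37 °C, candle jar. Human O+ red cells at 5% haematocrit, 1% parasitaemia. After 24 h, medium replaced with drug-containing medium (final DMSO ≤0.1%) and incubated a further 48 h. Parasitaemia counted on blood smears; IC50 read graphically from % inhibition vs concentration. Triplicate. Index = IC50 chloroquine/IC50 compound ×100.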

For test [2], the system named is Plasmodium falciparum. The experiment in a line: Antiplasmodial potency relative to chloroquine. Type of test: functional. Summed up:
as §1

The test system of test [3] is Ferriprotoporphyrin IX. The experiment in a line: Inhibitory concentration against ferriprotoporphyrin in biomineralisation assay (FBIT); Not active. Type of test: functional, Plasmodium falciparum. Summed up:
(§2)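 Heme biomineralization (FBIT): haemin chloride (0.5 mg/mL stock in DMSO), 0.5 M sodium acetate pH 4.4 and compound solution (10 mg/mL stock) were added in that order, final pH 5–5.2, and incubated at 37 °C for 18–24 h. After centrifugation, the pellet was washed with DMSO and the β-haematin dissolved in 0.1 M NaOH; absorbance read at 405 nm. % inhibition calculated against the solvent control.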

Test [4] relates to Ferriprotoporphyrin IX. Description: In vitro inhibitory concentration against ferriprotoporphyrin in biomineralisation assay (FBIT); Not active. Type of test: functional, Plasmodium falciparum. Summed up: as §2
Test [5] has as its system Ferriprotoporphyrin IX. Description: Antiplasmodial potency relative to chloroquine in ferriprotoporphyrin biomineralisation assay. Type of test: functional. To be noted: Plasmodium falciparum.
Test [6] relates to Ferriprotoporphyrin IX. Description: Inhibitory concentration against ferriprotoporphyrin in biomineralisation (FBIT). Type of test: functional, Plasmodium falciparum. Summed up:
as §2

In test [7] the test system is Ferriprotoporphyrin IX. Description: In vitro inhibitory concentration against ferriprotoporphyrin in biomineralisation assay (FBIT). Type of test: functional, Plasmodium falciparum. Summed up:
as §2

Test [8] relates to Ferriprotoporphyrin IX. Description: Inhibitory concentration against ferriprotoporphyrin in biomineralisation assay (FBIT). Type of test: functional, Plasmodium falciparum. Summed up: as §2

Molecules are shown by their SMILES. ≈ marks a conversion by molar mass, not a printed value. Where “and” joins values, the source holds several entries; their conditions need not be identical. Equal entries are not always repeated.

As a reminder, the IC50 is the concentration that gives 50% inhibition. The low end stands for greater potency, the high end for weaker potency.

With `COc1ccc(CC2(O)c3ccccc3C3=NCCN32)cc1` (stereo unspecified), the IC50 with Plasmodium falciparum [1] is 0.017 µg/mL and 40 nM; in the test with Ferriprotoporphyrin IX [3] it was “Not Active”; with Ferriprotoporphyrin IX [4], “Not Active”. Moreover, the Index in the test with Plasmodium falciparum [2] worked out at 100%.

For `COc1cc(C(=O)C(=O)c2ccccc2C(=O)N2CCCCC2)cc(OC)c1OC`, the IC50 with Plasmodium falciparum [1] is 30 µg/mL and 82 µM. In addition, in the test with Plasmodium falciparum [2], the Index was less than 0.1%.

As for `COc1cc(CC(=O)c2ccccc2C(=O)N2CCCCC2)cc(OC)c1OC`, in the test with Plasmodium falciparum [1], the IC50 is 100 µg/mL and > 100 µM. Also, in the test with Plasmodium falciparum [2], the Index is listed as less than 0.1%.

As to `COc1cc(CC2(O)c3ccccc3C3=NCCCN32)cc(OC)c1OC` (stereo unspecified), the half-inhibitory concentration (IC50) in the test on Plasmodium falciparum [1] is 5.2 µg/mL and 16.1 µM. Also, the Index with Plasmodium falciparum [2] stood at 0.2%.

On to `C=C[C@H]1CN2CC[C@H]1C[C@H]2[C@H](O)c1ccnc2ccc(OC)cc12` [QUININE], for which the Index in the test on Ferriprotoporphyrin IX [5] came to 11%. The IC50 with Ferriprotoporphyrin IX [6] stood at 80 µg/mL (≈ 247 µM); with Ferriprotoporphyrin IX [7], 250 µM.

With `OC1(Cc2ccc(Cl)cc2)c2ccccc2C2=NCCCN21` (stereo unspecified), the IC50 with Plasmodium falciparum [1] was 3.6 µg/mL and 11.5 µM. The compound further registered an Index in the test with Plasmodium falciparum [2] of 0.3%.

On to `COc1cc(Cc2nnc(O)c3ccccc23)cc(OC)c1OC`, for which, in the test on Plasmodium falciparum [1], the concentration for half-maximal inhibition (IC50) was > 100 µg/mL and > 100 µM. The same compound had an Index in the test on Plasmodium falciparum [2] of less than 0.01%.

Consider `O=C(C(=O)c1ccccc1C(=O)N1CCCCC1)c1ccc(Cl)cc1`, for which, in the test with Plasmodium falciparum [1], the IC50 was 12 µg/mL and 33.8 µM. This compound also registered an Index with Plasmodium falciparum [2] of 0.12%.

As for `COc1cc(Cc2nn(C)c(=O)c3ccccc23)cc(OC)c1OC`, the IC50 with Plasmodium falciparum [1] was 32 µg/mL and > 100 µM. This compound came in with an Index with Plasmodium falciparum [2] of less than 0.1%.

As for `COc1ccc(Cc2nn(C)c(=O)c3ccccc23)cc1`, the IC50 is 1 µg/mL and 3.6 µM in the test with Plasmodium falciparum [1]; “Not Active” in the test on Ferriprotoporphyrin IX [3]; “Not Active” with Ferriprotoporphyrin IX [4]. Moreover, the Index in the test on Plasmodium falciparum [2] turned out to be 1.1%.

In the case of `COc1ccc(Cc2nnc(O)c3ccccc23)cc1`, the IC50 with Plasmodium falciparum [1] was 1 µg/mL and 3.8 µM; with Ferriprotoporphyrin IX [8], 1530 µg/mL (≈ 5750 µM); with Ferriprotoporphyrin IX [7], 5750 µM. For the same compound, the Index in the test with Plasmodium falciparum [2] stood at 1.1%; with Ferriprotoporphyrin IX [5], 0.5%.

As to `COc1ccc(CCc2cc(O)cc(OC)c2C(=O)N2CCCCC2)cc1`, in the test with Plasmodium falciparum [1], the IC50 is 6 µg/mL and 16.3 µM. In the test on Plasmodium falciparum [2], this compound displayed an Index of 0.25%.

As for `CCN(CC)CCCC(C)Nc1ccnc2cc(Cl)ccc12` (stereo unspecified) [CHLOROQUINE], the IC50 with Ferriprotoporphyrin IX [8] turned out to be 8.5 µg/mL (≈ 26.6 µM); in the test with Ferriprotoporphyrin IX [7], 28 µM.

With `OC1(Cc2ccccc2)c2ccccc2C2=NCCN21` (stereo unspecified), in the test on Plasmodium falciparum [1], the IC50 is 2.5 µg/mL and 9.5 µM. The compound also displayed an Index with Plasmodium falciparum [2] of 0.4%.

Turning to `COc1cc(CC2(O)c3ccccc3C3=NCCN32)cc(OC)c1OC` (stereo unspecified), the half-inhibitory concentration (IC50) is 0.022 µg/mL and 70 nM in the test on Plasmodium falciparum [1]; 590 µg/mL (≈ 1660 µM) with Ferriprotoporphyrin IX [8]; 1740 µM with Ferriprotoporphyrin IX [7]. Besides, the figures for the Index in the test with Plasmodium falciparum [2] and in the test with Ferriprotoporphyrin IX [5] were 57% and 1.6%, respectively.

For `OC1(Cc2ccc3c(c2)OCO3)c2ccccc2C2=NCCN21` (stereo unspecified), the IC50 with Plasmodium falciparum [1] was 0.067 µg/mL and 190 nM. In the test on Plasmodium falciparum [2], the Index was found to be 21%.

For `COc1ccc(CCc2cc(O)cc(OC)c2C(=O)O)cc1` [ISONOTHOLAENIC ACID], the half-inhibitory concentration (IC50) in the test with Plasmodium falciparum [1] was 16 µg/mL and 53 µM. For the same compound, the Index in the test on Plasmodium falciparum [2] was less than 0.1%.

As for `O=C(Cc1ccc(Cl)cc1)c1ccccc1C(=O)N1CCCCC1`, the IC50 in the test on Plasmodium falciparum [1] was 12 µg/mL and 35 µM. This compound also yielded an Index in the test with Plasmodium falciparum [2] of 0.11%.

For `COc1ccc(CC2(O)c3ccccc3C3=NCCCN32)cc1OC` (stereo unspecified), the IC50 in the test on Plasmodium falciparum [1] is 32 µg/mL and 104 µM. Further, the Index with Plasmodium falciparum [2] was less than 0.1%.

As to `Cn1nc(Cc2ccc3c(c2)OCO3)c2ccccc2c1=O`, the IC50 in the test on Plasmodium falciparum [1] is 3.8 µg/mL and 11 µM. In addition, the Index in the test on Plasmodium falciparum [2] is recorded as 0.4%.

For the compound `COc1ccc(CC2(O)c3ccccc3C3=NCCCN32)cc1` (stereo unspecified), the IC50 in the test on Plasmodium falciparum [1] was 2.3 µg/mL and 7.5 µM. This compound also displayed an Index with Plasmodium falciparum [2] of 0.5%.

Regarding `O=C(Cc1ccc2c(c1)OCO2)c1ccccc1C(=O)N1CCCCC1`, in the test on Plasmodium falciparum [1], the 50% inhibitory concentration (IC50) is > 100 µg/mL and > 100 µM. In the test on Plasmodium falciparum [2], the Index was less than 0.1%.

`O=C(C(=O)c1ccccc1C(=O)N1CCCCC1)c1ccc2c(c1)OCO2`: the IC50 in the test with Plasmodium falciparum [1] is 8.5 µg/mL and 20.7 µM. The compound also gave an Index in the test on Plasmodium falciparum [2] of 0.2%.

In the case of `OC1(Cc2ccc3c(c2)OCO3)c2ccccc2C2=NCCCN21` (stereo unspecified), in the test on Plasmodium falciparum [1], the IC50 was 38 µg/mL and 104 µM. In addition, the Index in the test on Plasmodium falciparum [2] is reported as less than 0.1%.

For the compound `COc1ccc(C(=O)C(=O)c2ccccc2C(=O)N2CCCCC2)cc1`, the IC50 in the test with Plasmodium falciparum [1] was 17 µg/mL and 48 µM. Besides, the Index with Plasmodium falciparum [2] was less than 0.1%.

In the case of `COc1ccc(C(=O)C(=O)c2ccccc2C(=O)N2CCCCC2)cc1OC`, the half-maximal inhibitory concentration (IC50) with Plasmodium falciparum [1] was 32 µg/mL and 84 µM. The compound also displayed an Index in the test with Plasmodium falciparum [2] of less than 0.1%.

With `O=c1[nH]nc(Cc2ccccc2)c2ccccc12`, the IC50 with Plasmodium falciparum [1] is > 100 µg/mL and > 100 µM. This compound displayed an Index with Plasmodium falciparum [2] of less than 0.1%.

For the compound `COc1ccc(Cc2nnc(O)c3ccccc23)cc1OC`, the IC50 in the test on Plasmodium falciparum [1] was 95 µg/mL and > 100 µM. This compound also registered an Index in the test with Plasmodium falciparum [2] of less than 0.1%.

Regarding `COc1ccc(CC(=O)c2ccccc2C(=O)N2CCCCC2)cc1`, the half-maximal inhibitory concentration (IC50) in the test with Plasmodium falciparum [1] was > 100 µg/mL and > 100 µM. The same compound returned an Index in the test on Plasmodium falciparum [2] of less than 0.1%.

Take `OC1(Cc2ccccc2)c2ccccc2C2=NCCCN21` (stereo unspecified): the IC50 in the test with Plasmodium falciparum [1] was 1 µg/mL and 3.6 µM; in the test with Ferriprotoporphyrin IX [3] it was “Not Active”; in the test with Ferriprotoporphyrin IX [4], “Not Active”. This compound also had an Index in the test with Plasmodium falciparum [2] of 1.1%.

On to `OC1(Cc2ccc(Cl)cc2)c2ccccc2C2=NCCN21` (stereo unspecified), for which the concentration for half-maximal inhibition (IC50) is 0.036 µg/mL and 110 nM with Plasmodium falciparum [1]; “Not Active” in the test on Ferriprotoporphyrin IX [3]; “Not Active” in the test with Ferriprotoporphyrin IX [4]. In the test with Plasmodium falciparum [2], the Index is recorded as 36%.

As for `COc1ccc(Cc2nn(C)c(=O)c3ccccc23)cc1OC`, the IC50 in the test on Plasmodium falciparum [1] was 26 µg/mL and 84 µM. Further, the Index in the test on Plasmodium falciparum [2] is listed as less than 0.1%.

Take `Cn1nc(Cc2ccc(Cl)cc2)c2ccccc2c1=O`: the half-inhibitory concentration (IC50) with Plasmodium falciparum [1] was 15 µg/mL and 52.8 µM. Moreover, in the test on Plasmodium falciparum [2], the Index is on record as less than 0.1%.

As to `COc1ccc(CC(=O)c2ccccc2C(=O)N2CCCCC2)cc1OC`, the IC50 in the test with Plasmodium falciparum [1] was 36 µg/mL and 98 µM. Moreover, the Index in the test on Plasmodium falciparum [2] is less than 0.1%.

Consider `COc1ccc(CC2(O)c3ccccc3C3=NCCN32)cc1OC` (stereo unspecified), for which the concentration for half-maximal inhibition (IC50) in the test on Plasmodium falciparum [1] was 4.9 µg/mL and 9.3 µM. Moreover, in the test with Plasmodium falciparum [2], the Index came to 0.4%.

Take `Cn1nc(Cc2ccccc2)c2ccccc2c1=O`: the half-inhibitory concentration (IC50) in the test with Plasmodium falciparum [1] is 5 µg/mL and 20 µM. The same compound yielded an Index in the test with Plasmodium falciparum [2] of 0.2%.

As for `Oc1nnc(Cc2ccc(Cl)cc2)c2ccccc12`, in the test on Plasmodium falciparum [1], the half-maximal inhibitory concentration (IC50) is 6 µg/mL and 22 µM. This compound also had an Index in the test on Plasmodium falciparum [2] of 0.18%.

In the case of `Oc1nnc(Cc2ccc3c(c2)OCO3)c2ccccc12`, the 50% inhibitory concentration (IC50) with Plasmodium falciparum [1] is > 100 µg/mL and > 100 µM. Further, the Index in the test on Plasmodium falciparum [2] is recorded as less than 0.01%.

The record behind these values is ChEMBL document CHEMBL1136166, “The imidazo[2,1-a]isoindole system. A new skeletal basis for antiplasmodial compounds” (Bioorg Med Chem Lett, 2003).
